Assay results reported in ChEMBL document CHEMBL1141213, “Lysosomotropism of basic cathepsin K inhibitors contributes to increased cellular potencies against off-target cathepsins and reduced functional selectivity” (J Med Chem, 2005).

Experiments:
Cathepsin K [1] = target: Cathepsin K (Homo sapiens, UniProt P43235); assay: Inhibitory activity against humanized rabbit cathepsin K; design: species or system Oryctolagus cuniculus
Cathepsin B [2] = target: T1, Cathepsin B (Homo sapiens, UniProt P07858); assay: Inhibitory activity against human cathepsin B
Cathepsin B [3] = target: T1, Cathepsin B; assay: Inhibitory activity against human cathepsin B expressed in HepG2 cells; format: cell-based
Procathepsin L [4] = target: T2, Procathepsin L (Homo sapiens, UniProt P07711); assay: Inhibitory activity against human cathepsin L
T2 sequence (P07711 whole entry): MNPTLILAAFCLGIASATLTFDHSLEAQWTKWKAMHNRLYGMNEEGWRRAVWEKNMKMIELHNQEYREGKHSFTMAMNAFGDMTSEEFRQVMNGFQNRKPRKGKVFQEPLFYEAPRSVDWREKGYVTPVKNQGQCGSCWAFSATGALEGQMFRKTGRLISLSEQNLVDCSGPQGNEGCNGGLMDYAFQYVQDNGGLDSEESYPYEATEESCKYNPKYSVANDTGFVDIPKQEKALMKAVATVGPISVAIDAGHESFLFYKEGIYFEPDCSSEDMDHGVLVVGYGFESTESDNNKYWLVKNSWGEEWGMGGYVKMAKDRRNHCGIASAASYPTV

Procathepsin L [5] = target: T2, Procathepsin L; assay: Inhibitory activity against human cathepsin L expressed in HepG2 cells; format: cell-based
Cathepsin S [6] = target: T3, Cathepsin S (Homo sapiens, UniProt P25774); assay: Inhibitory activity against human cathepsin S
T3 sequence (P25774 whole entry): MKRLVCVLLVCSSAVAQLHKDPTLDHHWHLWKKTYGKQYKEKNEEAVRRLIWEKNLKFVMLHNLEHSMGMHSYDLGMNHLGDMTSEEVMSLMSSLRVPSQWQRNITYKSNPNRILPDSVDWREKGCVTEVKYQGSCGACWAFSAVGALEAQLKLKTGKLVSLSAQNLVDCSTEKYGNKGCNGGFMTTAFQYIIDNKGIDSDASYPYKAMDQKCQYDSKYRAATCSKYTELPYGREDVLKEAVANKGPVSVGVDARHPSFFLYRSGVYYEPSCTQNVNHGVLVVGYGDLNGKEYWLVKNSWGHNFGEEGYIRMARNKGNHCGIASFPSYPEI

Cathepsin S [7] = target: T3, Cathepsin S; assay: Inhibitory activity against human cathepsin S expressed in ramos cells; format: cell-based
Cathepsin K [8] = target: T4, Cathepsin K (Oryctolagus cuniculus, UniProt P43236); assay: Inhibitory activity against rabbit cathepsin K
T4 sequence (P43236 whole entry): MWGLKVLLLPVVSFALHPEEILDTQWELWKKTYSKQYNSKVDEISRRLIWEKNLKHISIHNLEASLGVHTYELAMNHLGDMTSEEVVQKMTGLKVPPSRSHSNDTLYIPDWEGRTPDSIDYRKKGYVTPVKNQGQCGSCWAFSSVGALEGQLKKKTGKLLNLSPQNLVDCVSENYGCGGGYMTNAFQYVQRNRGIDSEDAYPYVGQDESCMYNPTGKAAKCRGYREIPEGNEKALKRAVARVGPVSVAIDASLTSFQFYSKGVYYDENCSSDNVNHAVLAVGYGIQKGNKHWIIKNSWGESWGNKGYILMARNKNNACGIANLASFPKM

Osteoclast = assay: Effect of compound on degradation of collagen in osteoclast bone resorption assay; format: functional, cell-based; conditions: Oryctolagus cuniculus
Cathepsin S [9] = target: T5, Cathepsin S (Mus musculus, UniProt O70370); assay: Inhibitory activity against mouse cathepsin S
T5 sequence (O70370 whole entry): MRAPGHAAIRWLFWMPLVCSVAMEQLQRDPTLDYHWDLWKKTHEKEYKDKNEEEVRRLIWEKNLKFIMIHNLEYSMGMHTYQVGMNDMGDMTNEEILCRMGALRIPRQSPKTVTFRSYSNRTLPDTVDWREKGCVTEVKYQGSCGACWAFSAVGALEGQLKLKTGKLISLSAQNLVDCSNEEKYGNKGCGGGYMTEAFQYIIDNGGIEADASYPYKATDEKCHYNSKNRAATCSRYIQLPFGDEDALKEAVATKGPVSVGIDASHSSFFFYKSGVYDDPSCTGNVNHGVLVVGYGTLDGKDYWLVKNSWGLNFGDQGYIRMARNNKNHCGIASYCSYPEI

Cathepsin S [10] = target: T5, Cathepsin S; assay: Inhibitory activity against mouse cathepsin S in mouse splenocytes; format: cell-based
Method in brief: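 Splenocytes from 8–10-week C57Bl/6 mouse spleens, red cells lysed in NH4Cl buffer, suspended at 2.5×10^7 cells/mL in RPMI/HEPES pH 7. Preincubated with compound 60 min at 37 °C, then iodinated probe BIL-DMK (1 nM) added for 20 min.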

A20 = assay: Effect of compound on antigen presentation in mouse A20 cells transfected with PC-specific mIgM by IL-2 secretion; format: functional, cell-based
Method in brief: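 A20 cells transfected with PC-specific mIgM (1×10^5) preincubated with compound 60 min at 37 °C in RPMI 1640 with 10% FBS, glutamine and β-mercaptoethanol. DO.11.10 T cells (1×10^5) and PC-OVA antigen (30 μg/mL) added, then incubated overnight. IL-2 secreted into medium measured by ELISA. IC50 taken against DMSO as the no-inhibition control; at least duplicate experiments.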

[11] = Partition co-efficient, logP of the compound; format: physicochemical; conditions: octanol/water
[12] = Dissociation constant, pKa of the compound; format: physicochemical
Rattus norvegicus [13] = assay: Volume of distribution in rat administered with 10 mg/kg, po; format: ADME, organism-based; design: dose 10 mg/kg, route oral; conditions: in vivo
[14] = Volume of distribution in rat administered with 5 mg/kg, iv; format: ADME, organism-based; design: dose 5 mg/kg, route intravenous; conditions: in vivo, read-out: Vdss
Rattus norvegicus [15] = assay: Plasma concentration in rat at 5 mg/kg, iv; format: ADME, organism-based; design: dose 5 mg/kg, route intravenous; conditions: in vivo
Method in brief: (§1)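 Rats dosed 10 mg/kg po or 5 mg/kg iv; tissues and plasma taken 2 h after dosing. Tissue weighed, homogenized in 2 volumes water, then 3 volumes acetonitrile with internal standard, homogenized again and centrifuged. Supernatant quantified by LC-MS/MS against a standard curve from spiked rat plasma.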

Rattus norvegicus [16] = assay: Plasma concentration in rat at 10 mg/kg, po; format: ADME, organism-based; design: dose 10 mg/kg, route oral; conditions: in vivo; method in brief: as §1

| Compound | IC50 (Cathepsin K [1]) | IC50 (Cathepsin B [2]) | IC50 (Cathepsin B [3]) | IC50 (Procathepsin L [4]) | IC50 (Procathepsin L [5]) | IC50 (Cathepsin S [6]) | IC50 (Cathepsin S [7]) | IC50 (Cathepsin K [8]) | IC50 (Osteoclast) | IC50 (Cathepsin S [9]) | IC50 (Cathepsin S [10]) | IC50 (A20) | logP [11] | pKa [12] | Vdss (Rattus norvegicus [13]) | Vd [14] | concentration (Rattus norvegicus [15]) | concentration (Rattus norvegicus [16]) |
| --- | --- | --- | --- | --- | --- | --- | --- | --- | --- | --- | --- | --- | --- | --- | --- | --- | --- | --- |
| CC(C)C[C@@H](C(=O)NCC#N)c1cccc(-c2ccc(N3CCNCC3)cc2)c1 | 7.8 nM | 86000 nM | 4400 nM | 2600 nM | 320 nM | 20000 nM | 1340 nM | 33 nM | 149 nM | 34100 nM | 740 nM | 8600 nM | 3.46 | 8.77 |  |  |  |  |
| CN1CCN(c2nc(-c3ccc(C(=O)NC4(C(=O)NCC#N)CCCCC4)cc3)cs2)CC1 | 0.25 nM | 1100 nM | 17 nM | 6300 nM | 340 nM | 47000 nM | 790 nM | 0.5 nM |  | 5400 nM | 318 nM | 6200 nM | 2.3 | 7.01 | 11 L/kg |  |  | 2400 nM |
| N#CCNC(=O)C1(NC(=O)c2ccc(-c3csc(N4CCOCC4)n3)cc2)CCCCC1 | 2.3 nM | 4200 nM | 2900 nM | 24000 nM | > 10000 nM | 27000 nM | > 10000 nM | 9.5 nM | 41 nM | 8500 nM | 6700 nM | > 100000 nM |  |  |  |  |  |  |
| CN1CCN(c2nc(-c3ccc(C(=O)NC4(C(=O)NCC(F)(F)F)CCCCC4)cc3)cs2)CC1 |  |  |  |  |  |  |  |  |  | 33000 nM | > 10000 nM | > 100000 nM | 2.9 | 6.84 |  |  |  |  |

Continued, values first:

| IC50 (Cathepsin K [1]) | IC50 (Cathepsin B [2]) | IC50 (Cathepsin B [3]) | IC50 (Procathepsin L [4]) | IC50 (Procathepsin L [5]) | IC50 (Cathepsin S [6]) | IC50 (Cathepsin S [7]) | IC50 (Cathepsin K [8]) | IC50 (Osteoclast) | IC50 (Cathepsin S [9]) | IC50 (Cathepsin S [10]) | IC50 (A20) | logP [11] | pKa [12] | Vdss (Rattus norvegicus [13]) | Vd [14] | concentration (Rattus norvegicus [15]) | concentration (Rattus norvegicus [16]) | Compound |
| --- | --- | --- | --- | --- | --- | --- | --- | --- | --- | --- | --- | --- | --- | --- | --- | --- | --- | --- |
|  | 4800 nM | 61 nM | 503 nM | 48 nM | 65000 nM | 2900 nM |  |  | 6350 nM | 480 nM | 6180 nM | 1.81 | 7.76 | 4.7 L/kg |  |  |  | CCCN1CCN(c2ccc(C(=O)NC3(C(=O)NCC#N)CCCCC3)cc2)CC1 [BALICATIB] |
| 1030 nM | 19000 nM | 940 nM | 55 nM | 230 nM | 5.3 nM | 10 nM |  |  | 13 nM | 40 nM | 1220 nM |  |  |  |  |  |  | N#CCNC(=O)[C@H](CC1CCCCC1)NC(=O)c1ccccc1 |
| 19 nM | 15400 nM | 4400 nM | 32000 nM | > 10000 nM | 52000 nM | 4800 nM | 72 nM | 580 nM | 4500 nM | 8500 nM | > 100000 nM | 0.98 |  |  | 1.9 L/kg | 170 nM |  | N#CCNC(=O)C1(NC(=O)c2ccc(N3CCOCC3)cc2)CCCCC1 |
